# SENP1 inh – human SENP1 catalytic domain inhibitors, primary screen, biochemical, FRET, uHTS. recombinant SENP1 catalytic domain, CyPet-SUMO1-YPet FRET cleavage. inhibition, % at 10 µM. 360,000 compounds, 0.21% hits. AID 624204, 2012;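 active = inhibition at least 30% at 10 µM, raw YFP signal under a set limit, fluorescence ratio 0.5 to 1.5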;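 also: 0% = enzyme with DMSO and 100% = no enzyme wells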
# Target sequence (Q9P0U3 419-644 limits assumed): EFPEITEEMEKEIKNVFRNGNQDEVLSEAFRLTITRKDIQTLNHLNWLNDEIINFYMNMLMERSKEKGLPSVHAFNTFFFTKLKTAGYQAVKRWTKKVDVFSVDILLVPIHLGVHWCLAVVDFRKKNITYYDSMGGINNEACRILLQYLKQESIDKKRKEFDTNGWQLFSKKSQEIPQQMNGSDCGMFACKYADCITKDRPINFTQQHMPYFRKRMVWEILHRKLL
#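 Controls: no-enzyme wells low, DMSO-plus-enzyme wells high control. Test system: human recombinant His6-tagged SENP1 catalytic domain enzyme. Reagent: SFCypet-SUMO1-SFYpet FRET protein substrate, 25 nM final. Doses: one dose per compound, 10 µM, 0.5% DMSO. Detection: FRET, CFP and YFP emission. Timing: 50 min reaction at room temperature.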
# AHR act – AHR activators, primary screen, cell-based, luminescence, luciferase reporter, human | AHR-responsive luciferase reporter cells | 320,000 compounds, 2.5% hits | AID 2796, 2010 | activation, % at 5 µM; in the data active = activation above about 47%;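 also: 0% = vehicle wells and 100% = reference agonist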
# GAA850 FXN act – FXN promoter activators, primary screen, cell-based, luciferase luminescence, HEK293 lucGAA850 | activation, % at 6 µM | AID 540364, 2011 | HEK293 lucGAA850 FXN promoter luciferase reporter, 24 h; percent of 10 µM SAHA response | 360,000 compounds, 0.56% hits;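 active = activation above the average of all compounds screened plus 3 SD, cutoff fixed separately per campaign, cut at about 7.5% in these data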;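 also: 0% = DMSO wells and 100% = 10 µM SAHA wells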
# HDAC3 inhib – HDAC3 deacetylase inhibitors, primary screen, biochemical, fluorescence, cell-free homogeneous | inhibition, % at 8.3 µM | 320,000 compounds, 0.15% hits | Histone deacetylase 3 (Homo sapiens), O15379 | AID 2718, 2010 | recombinant HDAC3, fluorogenic peptide/trypsin coupled; in the data active = inhibition above about 26%, passing the limit was not always enough; inconclusive = no clear call, values can overlap the other calls
# Target sequence (O15379 whole entry, looked up): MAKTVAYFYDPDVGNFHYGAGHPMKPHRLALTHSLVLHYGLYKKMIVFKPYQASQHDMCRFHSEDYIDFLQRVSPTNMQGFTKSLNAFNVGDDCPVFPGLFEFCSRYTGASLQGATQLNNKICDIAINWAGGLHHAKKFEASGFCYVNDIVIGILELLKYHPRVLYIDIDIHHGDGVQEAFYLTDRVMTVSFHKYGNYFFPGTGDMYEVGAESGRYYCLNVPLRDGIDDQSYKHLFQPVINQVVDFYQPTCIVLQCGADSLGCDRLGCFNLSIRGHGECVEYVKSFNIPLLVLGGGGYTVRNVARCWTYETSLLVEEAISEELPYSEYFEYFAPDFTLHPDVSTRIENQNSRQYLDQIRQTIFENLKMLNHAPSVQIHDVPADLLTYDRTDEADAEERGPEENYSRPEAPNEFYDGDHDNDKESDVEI
# M18AAP inhibitor – PfM18AAP inhibitors, malaria aminopeptidase, primary screen, biochemical, QFRET, recombinant enzyme; H-Glu-NHMec fluorogenic cleavage; inhibition, % at 7.35 µM; 290,000 compounds, 1.2% hits; AID 1822, 2009;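 active = inhibition above the campaign mean inhibition over all tested compounds plus 3 SD, cut at about 28% in these data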;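 also: 0% = plate median of test compound wells and 100% = 2 mM ZnCl2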
# Fh CTSL1 inh – Fasciola hepatica cathepsin L1 inhibitors, primary screen, counter-screen for PFM18AAP inhibitor project, biochemical, QFRET, fluorogenic peptide substrate | 300,000 compounds, 0.49% hits | inhibition, % at 5.96 µM | recombinant F. hepatica cathepsin L1, Z-Leu-Arg-MCA fluorescence;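 active = inhibition above the mean of all tested compounds plus 3 SD, set per screening campaign, cut at about 17% in these data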;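 also: 0% = plate median of test compound wells and 100% = 1 µM Z-Phe-Ala-diazomethylketone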
# Starred values were filed as active, the others as inactive; ? = inconclusive; nt = not tested or not shown. Sampled rows, rich in hits. Any-hit rate of the full collection: about 4.2%.
SMILES,SENP1 inh,AHR act,GAA850 FXN act,HDAC3 inhib,M18AAP inhibitor,Fh CTSL1 inh
CN(C(=O)COC(=O)/C=C/c1ccc(C(F)(F)F)cc1)c1c(N)n(Cc2ccccc2)c(=O)[nH]c1=O,0.9,-0.5,-1.4,1.3,nt,4.2
CCOC(=O)c1c(NC(=O)CSc2nc3ccccc3s2)sc(C)c1C,0.7,9.6,3.6,1.7,29.6*,0.0
Nc1nc(NCC2CCCO2)nc(Nc2ccc(Cl)cc2)c1[N+](=O)[O-] (stereo unspecified),-0.5,67.5*,-0.4,1.0,-2.3,-0.6
O=C(CCl)Nc1cccc(Oc2cnccn2)c1,-1.1,1.9,-0.3,-10.8,2.4,56.0*
CCCN(CCC)C(=O)CC(c1ccccc1)c1ccco1 (stereo unspecified),-6.1,-2.0,-0.6,-2.1,-8.7,41.1*
Cc1ccc(O)c(-c2cc3ccccc3[nH]2)c1,-15.4,49.4*,1.6,-30.3,17.2,-1.9
COc1ccc2c(c1)C1=NN(/C(C)=C/C(C)=O)C(c3cccc(F)c3)C1CC2 (stereo unspecified),-57.7,97.1*,3.0,0.8,-0.6,-2.5
O=C1C=C(c2ccc3c(c2)OCO3)C[C@@H](c2ccc3c(c2)OCO3)C1,0.4,60.9*,3.1,0.0,nt,nt
COc1cccc(CNc2nc3cc(-c4cccc(C(F)(F)F)c4)sc3c(=O)n2C)c1,-0.5,nt,-1.5,nt,nt,nt
CC1(C)CC2CC(C)(CN2/C=C2/CCCCC2=O)C1 (stereo unspecified),-20.2,1.1,0.7,2.0,4.0,3.6
Cc1cc(C)n2ncc(C(=O)NCc3cccnc3)c2n1,0.9,67.7*,0.3,-20.1,2.2,2.1
CCc1nc2c(OCCC3CCCCC3)cccn2c1N(C=O)Cc1ccccc1,-6.7,nt,1.4,nt,nt,nt
CNC(=O)CSc1nnc(SCCC(=O)O)s1,3.6,0.5,0.1,2.7,-2.8,0.6
O=c1[nH]c(=O)n(-c2cc(Br)c(O)c(Br)c2)cc1Br,2.9,-2.2,2.7,-1.9,4.2,32.8*
Cc1nn(-c2ccc(F)cc2)c2nc(N)c(C#N)c(-c3cccs3)c12,-28.7,65.4*,-1.4,-18.6,-10.3,0.4
CC(=O)Nc1ccc(Br)cc1C(=O)C(=O)O,0.1,12.2,0.8,3.1,-10.9,1.4
CC1=NN(c2ccc(C(F)(F)F)cn2)C(=O)C1,0.2,50.6*,2.9,-3.6,-1.8,0.6
CC(=O)c1ccc(-c2cnc3c(NC=O)cc(-c4cnn(C)c4)cn23)cc1,-8.9,nt,1.1,nt,nt,nt
O=C(O)c1ccc(N=Cc2c(O)ccc3oc4c(c23)CCCC4)cc1,5.5,1.0,-1.4,2.5,3.4,3.0
COc1ccc2[nH]c(N=Nc3ccccc3C)c(O)c2c1,3.9,65.2*,3.7,3.3,-1.4,2.6
CCn1c(CNC(=O)c2ccccc2F)cc2cc(C)ccc21,-0.9,nt,3.7,1.4,-1.1,nt
N#Cc1cc2c(=O)n3ccccc3nc2n(CCCn2ccnc2)c1=N,-26.6,102.0*,-1.0,-24.7,-1.4,2.4
Cc1ccc(S(=O)(=O)Nc2ccccc2N2CCCCC2)cc1,1.0,-0.2,-2.9,3.7,nt,nt
COc1cc(NC(=S)Nc2cccc(Cl)c2Cl)c(OC)cc1Cl,-1.2,25.6,-0.4,-2.6,29.0*,1.2
CCn1cc(Br)c(C(=O)Nc2ccc(Cl)c(Cl)c2)n1,-0.5,77.4*,2.3,-4.9,-12.3,-0.4
SMILES,SENP1 inh,AHR act,GAA850 FXN act,HDAC3 inhib,M18AAP inhibitor,Fh CTSL1 inh
COc1c2ccoc2nc2c(OC)cccc12,-0.9,0.7,0.6,-64.5,10.4,0.3
O=C(Cn1nc(C(=O)O)c2ccccc2c1=O)Nc1cc(S(=O)(=O)N2CCOCC2)ccc1Cl,2.6,-1.4,-1.5,-6.0,nt,nt
COC(=O)c1ccc(CSc2nc3scc(-c4cccs4)c3c(=O)[nH]2)o1,-19.7,14.1,-1.2,42.2*,-2.6,-3.9
COc1ccc(N(CC(=O)Nc2ccc3c(c2)OCO3)S(=O)(=O)c2ccccc2)c(OC)c1,0.5,63.1*,0.8,3.2,5.5,5.6
NS(=O)(=O)c1ccc(C(=O)Nc2ccc(-c3nc4cccnc4s3)cc2)cc1,-20.8,57.3*,2.0,-25.6,3.4,3.9
CN(C)c1ccc(C(=S)N2CCN(Cc3ccccc3)CC2)cc1,3.6,3.9,-0.1,4.9,55.1*,10.2
Cc1[nH]c2ccccc2c1/C=C/c1nc2ccccc2c(=O)n1CCO,-27.0,52.1*,-4.8,2.1,-1.4,4.5
O=C(N/N=C/c1ccc([N+](=O)[O-])o1)c1cc2ccccc2o1,-4.8,9.6,-2.1,-3.4,5.4,7.9
O=C(Cc1ccc(Br)cc1)NC1CCCc2ccccc21 (stereo unspecified),2.1,-2.8,0.7,-4.3,7.7,1.1
COc1ccc(-c2cn3ccccc3n2)cc1,3.4,0.9,1.8,-4.6,-0.1,-2.0
CC1C(=O)N2CCCc3cc(NC(=O)C(=O)NCCc4ccccc4)cc1c32 (stereo unspecified),-1.6,16.5,1.1,-0.6,nt,4.0
COc1ccc(-n2nc3c(c2NC(=O)CCl)CSC3)cc1,1.5,5.3,-6.8,0.3,12.5,72.1*
CCOC(=O)c1sc2nc(C)nc(NCc3ccc(Cl)cc3)c2c1C,-1.2,11.9,-2.3,-5.4,4.8,-1.4
CCN1C(=NCCCOC(C)C)N[C@@H](CCc2ccccc2)[C@H](C(=O)NCCCOC(C)C)[C@H]1C,-90.6,-0.2,0.8,-2.1,nt,nt
O=C(N/N=C/c1ccncc1)c1cccs1,2.0,13.0,4.6,1.0,-5.0,-0.5
CCOC(=O)/C(=C/c1ccc(N2CCC(c3ccccc3)=N2)cc1)C(C)=O,-25.8,nt,-13.3,nt,1.6,nt
Cc1ccc(-c2cc3nc(-c4ccccc4)cc(N4CCC5(CC4)OCCO5)n3n2)cc1,-13.7,11.3,0.6,1.0,-3.6,4.7
COCCNC(=S)N/N=C(\C)c1ccc(-n2ccnc2)cc1,0.2,86.8*,-0.7,2.3,-2.8,6.9
CCOC(=O)C1(Nc2nccs2)Sc2ccccc2NC1=O (stereo unspecified),0.6,8.2,-4.2,-0.3,-8.0,32.7*
O=C(NCc1ccccc1)C1CCN(S(=O)(=O)c2ccc(N3CCCC3=O)cc2)CC1,2.5,-0.1,1.2,3.9,6.8,17.2*
CCNC(=O)Nc1nc2ccccc2s1,2.7,13.1,2.6,6.2,5.7,-0.7
C/C(O)=C(\N=Nc1cc(C)ccc1O)C(N)=O,-0.3,51.5*,4.0,-1.2,12.0,2.4
CCOC(=O)c1nc(N/N=C/c2ccccc2)sc1Br,-0.2,0.5,1.3,3.3,-1.5,0.3

# Screens from PubChem BioAssay.
